Reference: ChEMBL document CHEMBL3593217, “Synthesis and bioactivity of a Goralatide analog with antileukemic activity” (Bioorg Med Chem, 2015)
Activity calls are given as the source filed them. No cut-off for these calls is given here. Peptide text beside a SMILES is read from it. * marks the point of attachment. Cbz = O=C(OCc1ccccc1)*; OBn = c1ccc(CO*)cc1; OtBu = CC(C)(C)O*; tBu = CC(C)(C)*

Experiments:
U-251 = assay: Cytotoxicity against human U251 cells assessed as reduction of clonogenicity at 10 uM after 1 to 2 weeks by crystal violet staining; type: functional, cell-based
How it was run: (§1)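 Clonogenic survival: 1000 cells plated per well, then grown with or without peptide for 1–2 weeks before colonies were scored. Peptide stock was 25 mM in DMSO.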

HEK-293T = assay: Cytotoxicity against human 293T cells assessed as reduction of clonogenicity at 10 uM after 1 to 2 weeks by crystal violet staining; type: cell-based; how it was run: as §1
HL-60 [1] = assay: Cytotoxicity against human HL60 cells assessed as cell viability at 1 to 100 uM after 24 hrs by MTT assay; type: functional, cell-based
How it was run: (§2)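 Cells exposed to peptide at a range of concentrations for 24 h, with DMSO as negative control. Tetrazolium (MTS-type) viability reagent added, then 1–2 h at 37 °C. Read-out is OD at 490 nm. Run in triplicate; significance by Student's t-test against untreated and DMSO-treated cells. Peptide stock was 25 mM in DMSO, stored at −20 °C.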

NALM-6 [2] = assay: Cytotoxicity against human NALM6 cells assessed as cell viability at 1 to 100 uM after 24 hrs by MTT assay; type: functional, cell-based; how it was run: as §2
HEL [3] = assay: Cytotoxicity against human HEL cells assessed as cell viability at 1 to 100 uM after 24 hrs by MTT assay; type: functional, cell-based; how it was run: as §2
HL-60 [4] = assay: Cytotoxicity against human HL60 cells assessed as cell viability after 24 hrs by MTT assay; type: functional, cell-based; how it was run: as §2
HUVEC = assay: Cytotoxicity against human HUVEC cells assessed as cell viability after 24 hrs by MTT assay; type: cell-based; how it was run: as §2
[5] = Chemical stability of the compound in DMSO after 7 days; type: physicochemical; conditions: 168 h
How it was run: (§3)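 Peptide kept in organic solvent (DMSO, CDCl₃ or MeOH) and watched for decomposition, read at 12 h and at 7 days.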

[6] = Chemical stability of the compound in CDCl3 after 7 days; type: physicochemical; conditions: 168 h; how it was run: as §3
[7] = Chemical stability of the compound in MeOH after 7 days; type: physicochemical; conditions: 168 h; how it was run: as §3
[8] = Half life in human plasma; type: ADME, cell-free
HL-60 [9] = assay: Cytotoxicity against human HL60 cells assessed as cell viability at 50 uM after 24 hrs by MTT assay; type: functional, cell-based; how it was run: as §2
NALM-6 [10] = assay: Cytotoxicity against human NALM6 cells assessed as cell viability at 50 uM after 24 hrs by MTT assay; type: functional, cell-based; how it was run: as §2
HEL [11] = assay: Cytotoxicity against human HEL cells assessed as cell viability at 50 uM after 24 hrs by MTT assay; type: functional, cell-based; how it was run: as §2
[12] = Chemical stability of the compound in DMSO after 12 hrs; type: physicochemical; how it was run: as §3
[13] = Chemical stability of the compound in CDCl3 after 12 hrs; type: physicochemical; how it was run: as §3
[14] = Chemical stability of the compound in MeOH after 12 hrs; type: physicochemical; how it was run: as §3

Structure (SMILES) | Activity (U-251) | Activity (HEK-293T) | Activity (HL-60 [1]) | Activity (NALM-6 [2]) | Activity (HEL [3]) | Activity (HL-60 [4]) | Activity (HUVEC) | Stability [5] | Stability [6] | Stability [7] | half-life [8] | inhibition (HL-60 [9]) | inhibition (NALM-6 [10]) | inhibition (HEL [11]) | Stability [12] | Stability [13] | Stability [14]
CC(=O)N[C@@H](COC(C)(C)C)C(=O)N[C@@H](CC(=O)OC(C)(C)C)C(=O)N[C@@H](CCCCNC(=O)OCc1ccccc1)C(=O)N1CCC[C@H]1C(=O)OCc1ccccc1 (Ac-S(tBu)D(OtBu)K(Cbz)P-OBn) | Active | Toxic | Active | Active | Active | Dose-dependent effect | Dose-dependent effect | Stable | Stable | Stable |  |  |  |  |  |  | 
CC(=O)N[C@@H](CO)C(=O)N[C@@H](CC(=O)O)C(=O)N[C@@H](CCCCN)C(=O)N1CCC[C@H]1C(=O)O [GORALATIDE] (Ac-SDKP-OH) |  |  |  |  |  |  |  |  |  |  | 4.5 min | inactive | inactive | inactive | Unstable | Unstable | Unstable
